Reference: ChEMBL document CHEMBL1121850, “Synthesis of peptide analogues of prothrombin precursor sequence 5-9. Substrate specificity of vitamin K dependent carboxylase” (J Med Chem, 1981)
Numbered stars: 1 amine (or outer) side, 2 acyl side, 3 side chain; on linkers, the order of the positions; unused ones are H or OH. Square brackets hold non-standard residues; d marks the D form. Peptide text beside a SMILES is read from it. * marks the point of attachment. ξ: configuration not given here. Pyrrolidin1yl(2S-Ac) = CC(=O)[C@@H]1CCCN1*; ξF = NC(Cc1ccccc1)C(=O)O; X1 = CO[C@H](CC(C)C)N*; Boc = CC(C)(C)OC(=O)*; CO = O=C([*:1])[*:2]; OtBu = CC(C)(C)O*

Tested on: not listed separately
Test: Michaelis constant was determined
Type: ADME

Km | Structure (SMILES)
4 mM | CC(C)C[C@H](NC(=O)[C@H](CCC(=O)O)NC(=O)[C@@H](CCC(=O)O)NC(=O)[C@H](CC(C)C)NC(=O)[C@@H](N)Cc1ccccc1)C(=O)O

Biological target: T1, Vitamin K-dependent gamma-carboxylase (Rattus norvegicus) (UniProt O88496)
T1 sequence (whole entry): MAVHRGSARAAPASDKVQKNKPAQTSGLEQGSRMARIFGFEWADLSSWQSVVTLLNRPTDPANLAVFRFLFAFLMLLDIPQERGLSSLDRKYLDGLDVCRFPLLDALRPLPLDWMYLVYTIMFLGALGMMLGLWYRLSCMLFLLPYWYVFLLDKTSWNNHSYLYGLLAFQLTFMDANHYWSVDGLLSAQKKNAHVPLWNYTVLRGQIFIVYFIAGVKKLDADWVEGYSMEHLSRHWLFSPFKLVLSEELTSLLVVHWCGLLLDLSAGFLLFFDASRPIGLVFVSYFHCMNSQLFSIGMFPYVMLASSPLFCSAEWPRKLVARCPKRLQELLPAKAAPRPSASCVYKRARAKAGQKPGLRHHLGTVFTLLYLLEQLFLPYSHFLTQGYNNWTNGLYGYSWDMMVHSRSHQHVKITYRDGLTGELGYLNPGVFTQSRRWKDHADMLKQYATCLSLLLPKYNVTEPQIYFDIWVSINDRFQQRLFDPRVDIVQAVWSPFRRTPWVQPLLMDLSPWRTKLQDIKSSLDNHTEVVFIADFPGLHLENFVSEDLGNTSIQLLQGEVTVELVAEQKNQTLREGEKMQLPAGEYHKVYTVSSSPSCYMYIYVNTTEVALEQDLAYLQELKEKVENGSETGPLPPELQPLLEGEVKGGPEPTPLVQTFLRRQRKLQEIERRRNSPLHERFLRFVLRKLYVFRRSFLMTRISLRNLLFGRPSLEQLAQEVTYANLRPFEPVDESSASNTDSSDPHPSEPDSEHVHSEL
Test: Relative activity for […] rat liver vitamin K dependent carboxylase mediated carboxylation of pentapeptide at 1 mM.
Type: functional, tissue-based
How it was run: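 Carboxylase source was Triton-solubilized liver microsomes from vitamin K-deficient rats, pellets KCl-washed. Peptide at 1 mM was incubated with NaH¹⁴CO₃ and vitamin K-H₂ (in ethanol) at 17 °C for 10–20 min. Read-out was ¹⁴CO₂ in TCA-soluble material, with the ethanol-only background subtracted. Activity is given as % of the 1 mM reference pentapeptide on the same preparation; duplicate incubations.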

Relative activity | Structure (SMILES)
< 1% | CO[C@@H](CC(C)C)NC(=O)[C@@H](CCC(=O)O)NC(=O)OC(C)(C)C
< 1% | COC(=O)[C@H](CC(C)C)NC(=O)[C@@H](CCC(=O)O)NC(=O)[C@H](CCC(=O)O)NC(=O)[C@H](CC(C)C)NC(=O)[C@H](Cc1ccccc1)NC(=O)OC(C)(C)C
< 1% | CC(C)C[C@H](NC(=O)[C@H](CCC(=O)O)NC(=O)[C@H](CC(C)C)NC(=O)[C@H](CCC(=O)O)NC(=O)[C@H](Cc1ccccc1)NC(=O)O)C(=O)O (HELM PEPTIDE1{[O=C(O)[*:2]].F.E.L.E.L}$$$$V2.0)
< 1% | COC(=O)[C@H](CC(C)C)NC(=O)[C@@H](CCC(=O)O)NC(=O)[C@H](CCC(=O)O)NC(=O)OC(C)(C)C
6% | COC(=O)[C@H](CC(C)C)NC(=O)[C@H](CCC(=O)O)NC(=O)[C@H](CCC(=O)O)NC(=O)CNC(=O)OC(C)(C)C (HELM PEPTIDE1{[CC(C)(C)OC(=O)[*:2]].G.E.E.L.[CO[*:1]]}$$$$V2.0)
24% | CO[C@H](CC(C)C)NC(=O)[C@H](CCC(=O)O)NC(=O)[C@H](CCC(=O)O)NC(=O)[C@H](CC(C)C)NC(=O)C(Cc1ccccc1)NC(=O)OC(C)(C)C (stereo partly drawn) (Boc-[ξF]LEE-X1)
77% | COC(=O)[C@@H](CC(C)C)NC(=O)[C@H](CCC(=O)O)NC(=O)[C@H](CCC(=O)O)NC(=O)[C@H](CC(C)C)NC(=O)OC(C)(C)C
46% | COC(=O)[C@H](CCC(=O)O)NC(=O)[C@H](C)NC(=O)[C@H](CCC(=O)O)NC(=O)[C@H](CC(C)C)NC(=O)OC(C)(C)C (HELM PEPTIDE1{[CC(C)(C)OC(=O)[*:2]].L.E.A.E.[CO[*:1]]}$$$$V2.0)
< 1% | COC(=O)[C@H](CC(C)C)NC(=O)[C@H](CCC(=O)O)NC(=O)[C@@H](CCC(=O)O)NC(=O)[C@H](CC(C)C)NC(=O)[C@H](Cc1ccccc1)NC(=O)OC(C)(C)C
19% | COC(=O)[C@H](CC(C)C)NC(=O)[C@H](CCC(=O)O)NC(=O)[C@H](CCC(=O)O)NC(=O)[C@H](C)NC(=O)OC(C)(C)C (HELM PEPTIDE1{[CC(C)(C)OC(=O)[*:2]].A.E.E.L.[CO[*:1]]}$$$$V2.0)
72% | CC(C)C[C@H](NC(=O)[C@H](CCC(=O)O)NC(=O)[C@H](CCC(=O)O)NC(=O)[C@H](C)NC(=O)[C@@H](N)Cc1ccccc1)C(=O)O (H-FAEEL-OH)
19% | COC(=O)[C@H](CCC(=O)O)NC(=O)[C@H](C)NC(=O)[C@H](CCC(=O)O)NC(=O)[C@H](CC(C)C)NC(=O)N1CCC[C@H]1C(=O)OC(C)(C)C ({OtBu-Pro-CO}-LEAE-OMe)
19% | COC(=O)[C@@H](CC(C)C)NC(=O)[C@H](CCC(=O)O)NC(=O)[C@H](CCC(=O)O)NC(=O)[C@@H](CC(C)C)NC(=O)OC(C)(C)C
27% | CC(C)C[C@H](NC(=O)[C@H](CCC(=O)O)NC(=O)[C@H](CCC(=O)O)NC(=O)[C@H](CC(C)C)NC(=O)[C@H](Cc1ccccc1)NC(=O)c1ccccc1)C(=O)O (HELM PEPTIDE1{[O=C(c1ccccc1)[*:2]].F.L.E.E.L}$$$$V2.0)
11% | COC(=O)NC(=O)[C@H](CC(C)C)NC(=O)[C@H](CC(=O)O)NC(=O)C(CCC(=O)O)NC(=O)OC(C)(C)C (stereo partly drawn)
6% | CC(C)C[C@H](NC(=O)[C@H](CO)NC(=O)[C@H](CCC(=O)O)NC(=O)[C@H](CC(C)C)NC(=O)[C@H](C)NC(=O)[C@H](CCC(=O)O)NC(=O)[C@@H](N)Cc1ccccc1)C(=O)O (H-FEALESL-OH)
4% | COC(=O)NC(=O)[C@H](CCC(=O)O)NC(=O)[C@H](C)NC(=O)[C@H](CCC(=O)O)NC(=O)OC(C)(C)C
6% | COC(=O)NC(=O)[C@H](CC(C)C)NC(=O)[C@H](CCC(=O)O)NC(=O)C(CCSC)NC(=O)CC(C)C (stereo partly drawn)
19% | COC(=O)[C@@H](CC(C)C)NC(=O)[C@H](CCC(=O)O)NC(=O)[C@H](CCC(=O)O)NC(=O)OC(C)(C)C

Relative activity | Structure (SMILES)
4% | CC(C)C[C@H](NC(=O)[C@H](CCC(=O)O)NC(=O)[C@H](CCC(=O)O)NC(=O)CNC(=O)[C@@H](N)Cc1ccccc1)C(=O)O (H-FGEEL-OH)
< 1% | COC(=O)NC(=O)[C@H](CC(C)C)NC(=O)[C@H](CCCC(=O)O)NC(=O)C(CCCC(=O)O)NC(=O)OC(C)(C)C (stereo partly drawn)
< 1% | CC(C)(C)OC(=O)N[C@H](CCC(=O)O)C(=O)NCc1ccccc1
< 1% | COC(=O)NC(=O)[C@H](CC(C)C)NC(=O)[C@H](CC(=O)O)NC(=O)C(CC(=O)O)NC(=O)OC(C)(C)C (stereo partly drawn)
8% | CC(C)C[C@H](NC(=O)[C@H](CCC(=O)O)NC(=O)[C@H](CCC(=O)O)NC(=O)[C@@H](N)CC(C)C)C(=O)O (H-LEEL-OH)
< 1% | COC(=O)NC(=O)[C@H](CC(C)C)NC(=O)[C@H](CCC(=O)O)NC(=O)C(CCC(=O)O)NC(=O)OC(C)(C)C (stereo partly drawn)
25% | COC(=O)[C@H](CCC(=O)O)NC(=O)[C@H](C)NC(=O)[C@H](CCC(=O)O)NC(=O)[C@H](CC(C)C)NC(=O)N1CCC[C@H]1C(C)=O ({Pyrrolidin1yl(2S-Ac)-CO}-LEAE-OMe)
149% | CCC(=O)N[C@@H](Cc1ccccc1)C(=O)N[C@@H](CC(C)C)C(=O)N[C@@H](CCC(=O)O)C(=O)N[C@@H](CCC(=O)O)C(=O)N[C@@H](CC(C)C)C(=O)O (HELM PEPTIDE1{[CCC(=O)[*:2]].F.L.E.E.L}$$$$V2.0)
77% | CO[C@H](CC(C)C)NC(=O)[C@H](CCC(=O)O)NC(=O)[C@H](CCC(=O)O)NC(=O)[C@H](CC(C)C)NC(=O)OC(C)(C)C
100% | CC(C)C[C@H](NC(=O)[C@H](CCC(=O)O)NC(=O)[C@@H](CCC(=O)O)NC(=O)[C@H](CC(C)C)NC(=O)[C@@H](N)Cc1ccccc1)C(=O)O
11% | COC(=O)NC(=O)[C@H](CC(C)C)NC(=O)[C@H](CCC(=O)O)NC(=O)C(CC(=O)O)NC(=O)OC(C)(C)C (stereo partly drawn)
5% | CC(C)(C)OC(=O)N[C@H](CCC(=O)O)C(=O)OCc1ccccc1
< 1% | COC(=O)[C@H](CC(C)C)NC(=O)[C@H](CCC(=O)O)NC(=O)[C@@H](CCC(=O)O)NC(=O)OC(C)(C)C
55% | COC(=O)[C@H](CC(C)C)NC(=O)[C@H](CCC(=O)O)NC(=O)[C@H](CCC(=O)O)NC(=O)[C@@H](CC(C)C)NC(=O)OC(C)(C)C
< 1% | COC(=O)[C@H](CC(C)C)NC(=O)[C@@H](CCC(=O)O)NC(=O)[C@@H](CCC(=O)O)NC(=O)OC(C)(C)C
25% | COC(=O)[C@H](CC(C)C)NC(=O)[C@H](CCC(=O)O)NC(=O)[C@H](CCC(=O)O)NC(=O)CNC(=O)[C@H](Cc1ccccc1)NC(=O)OC(C)(C)C (HELM PEPTIDE1{[CC(C)(C)OC(=O)[*:2]].F.G.E.E.L.[CO[*:1]]}$$$$V2.0)
107% | COC(=O)[C@H](CC(C)C)NC(=O)[C@H](CCC(=O)O)NC(=O)[C@H](CCC(=O)O)NC(=O)OC(C)(C)C
< 1% | COC(=O)[C@H](CC(C)C)NC(=O)[C@@H](CCC(=O)O)NC(=O)[C@@H](CCC(=O)O)NC(=O)[C@H](CC(C)C)NC(=O)[C@H](Cc1ccccc1)NC(=O)OC(C)(C)C
